Data set [1] can be described thus: melting temperature; fluorescence melt of hairpins on a sequencing array, two-state fit, raised by 9.35 °C to match UV melts. Particulars: sodium 0.088 M. Summed up: (§1)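 Melting temperature and folding enthalpy were obtained by bootstrapped two-state fitting. Fits used Cy3 fluorescence of library hairpins with annealed Cy3 and quencher oligos on a sequenced MiSeq flow cell, imaged in 50 mM Na-HEPES pH 8.0, 25 mM NaCl in 2.5 °C steps up to 60 °C and normalised to pre-quench Cy3 and control constructs. Four replicates were combined by inverse-variance weighting, and fitted temperatures were raised by 9.35 °C to match UV melts.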

Data set [2] is described as follows: folding enthalpy; higher = less favourable; fluorescence melt of hairpins on a sequencing array, two-state fit. Particulars: sodium 0.088 M. Summed up:
as §1

As to GATCCATCTTTGGATC ((((((....)))))), in data set [1], the Tm came to 52.6 °C. Besides, in data set [2], the folding enthalpy was -37.5 kcal/mol.
As for GATCCATGCCTGGATC ((((((....)))))), the Tm in data set [1] amounted to 51.6 °C. The folding enthalpy in data set [2] was -36.2 kcal/mol.
For GATCCATGGCTGGATC ((((((....)))))), the Tm in data set [1] was 50.5 °C. Also, the folding enthalpy in data set [2] is -35.8 kcal/mol.
For GATCCATGTGTGGATC ((((((....)))))), the Tm in data set [1] worked out at 56.5 °C. Moreover, the folding enthalpy in data set [2] was -37.2 kcal/mol.
The matching figures for GATCCATTATGGATC ((((((...)))))): 52.7 °C and -35.9 kcal/mol.
Consider GATCCATTCATGGATC ((((((....)))))), for which the Tm in data set [1] amounted to 59.5 °C. The folding enthalpy in data set [2] is -43.5 kcal/mol.
As for GATCCATTCCTGGATC ((((((....)))))), in data set [1], the Tm was found to be 50.3 °C. The folding enthalpy in data set [2] is -39.1 kcal/mol.
Take GATCCATTCTGGATC ((((((...)))))): the Tm in data set [1] turned out to be 54.3 °C. For the same sequence, the folding enthalpy in data set [2] is -33.2 kcal/mol.
With GATCCATTGTGGATC ((((((...)))))), in data set [1], the Tm came out at 51.7 °C. For the same sequence, in data set [2], the folding enthalpy is -38.8 kcal/mol.
Turning to GATCCATTGTTGGATC ((((((....)))))), the Tm in data set [1] was determined as 52.2 °C. Besides, the folding enthalpy in data set [2] is -44.2 kcal/mol.
For GATCCATTTCTGGATC ((((((....)))))), the Tm in data set [1] turned out to be 51 °C. Also, in data set [2], the folding enthalpy was -34.3 kcal/mol.
For GATCCATTTTTGGATC ((((((....)))))), in data set [1], the Tm was found to be 54 °C. Besides, in data set [2], the folding enthalpy is -39.5 kcal/mol.
Regarding GATCCCAAACGGGATC ((((((....)))))), the Tm in data set [1] was 59.7 °C. Also, the folding enthalpy in data set [2] is -35.3 kcal/mol.
As for GATCCCAATGGGATC ((((((...)))))), the Tm in data set [1] came to 60.6 °C. Further, in data set [2], the folding enthalpy was -32.5 kcal/mol.
In the case of GATCCCACAAGGGATC ((((((....)))))), the Tm in data set [1] amounted to 64.7 °C. Moreover, the folding enthalpy in data set [2] was -30.6 kcal/mol.
In the case of GATCCCACGAGGGATC ((((((....)))))), the Tm in data set [1] was determined as 63.5 °C. Moreover, in data set [2], the folding enthalpy is -34.5 kcal/mol.
The matching figures for GATCCCACGTGGGATC ((((((....)))))): 60.3 °C and -45.1 kcal/mol.
As for GATCCCACTGGGGATC ((((((....)))))), in data set [1], the Tm amounted to 62.4 °C. Moreover, the folding enthalpy in data set [2] was -30.7 kcal/mol.
Regarding GATCCCAGTGGGATC ((((((...)))))), the Tm in data set [1] turned out to be 60.8 °C. For the same sequence, in data set [2], the folding enthalpy was -40.6 kcal/mol.
Take GATCCCATGTGGGATC ((((((....)))))): the Tm in data set [1] came to 61.2 °C. In addition, in data set [2], the folding enthalpy was -38.2 kcal/mol.
The corresponding values for GATCCCCAGTGGGATC ((((((....)))))) are 59.1 °C and -43.5 kcal/mol.
The corresponding values for GATCCCCATGGGGATC ((((((....)))))) are 67.7 °C and -39.7 kcal/mol.
The matching figures for GATCCCCCAAGGGATC ((((((....)))))): 61.2 °C and -38.6 kcal/mol.
GATCCCCCTAGGGATC ((((((....)))))): in data set [1], the Tm is 61.3 °C. Further, in data set [2], the folding enthalpy was -32.6 kcal/mol.
With GATCCCCCTGGGGATC ((((((....)))))), the Tm in data set [1] was found to be 67.5 °C. The folding enthalpy in data set [2] is -36.1 kcal/mol.
Turning to GATCCCCGAAAGGGCATC (((.(((....))).))), in data set [1], the Tm turned out to be 34.3 °C. In addition, the folding enthalpy in data set [2] is -14.3 kcal/mol.
In the case of GATCCCCGACGGGATC ((((((....)))))), the Tm in data set [1] turned out to be 56.8 °C. In addition, the folding enthalpy in data set [2] is -27.3 kcal/mol.
For GATCCCCGAGGGATC ((((((...)))))), the Tm in data set [1] was determined as 62 °C. The folding enthalpy in data set [2] is -31.8 kcal/mol.
Take GATCCCCGGCGGGATC ((((((....)))))): in data set [1], the Tm was 55.7 °C. For the same sequence, in data set [2], the folding enthalpy is -37.8 kcal/mol.
The matching figures for GATCCCCGGGGGATC ((((((...)))))): 60.9 °C and -35.3 kcal/mol.
The corresponding values for GATCCCCGGTGGGATC ((((((....)))))) are 57.7 °C and -37.5 kcal/mol.
Consider GATCCCCGTCGGGATC ((((((....)))))), for which the Tm in data set [1] is 62.8 °C. Moreover, the folding enthalpy in data set [2] was -32.4 kcal/mol.
The matching figures for GATCCCCTCTGGGATC ((((((....)))))): 60.3 °C and -29 kcal/mol.
GATCCCCTGTGGGATC ((((((....)))))): the Tm in data set [1] was found to be 63 °C. In addition, in data set [2], the folding enthalpy was -33.3 kcal/mol.
In the case of GATCCCCTTGGGATC ((((((...)))))), the Tm in data set [1] was found to be 63.6 °C. Also, in data set [2], the folding enthalpy was -37.4 kcal/mol.
For the sequence GATCCCGAAAGGGACATC ((((((....)))..))), in data set [1], the Tm is 30.9 °C. The folding enthalpy in data set [2] was -9.22 kcal/mol.
The matching figures for GATCCCGAAAGGGCGATC ((((((....)))..))): 31.9 °C and -12.2 kcal/mol.
Take GATCCCGAAAGGGGTATC ((((((....)))..))): the Tm in data set [1] came to 35.7 °C. The folding enthalpy in data set [2] was -11.8 kcal/mol.

(Values after the array DNA melting data of Ke et al. (doi:10.1101/2024.01.08.574731).)
